Screening data from PubChem.
PLCb3 inh – inhibitors of human phospholipase C beta3; 370,000 compounds, 0.18% hits; Purified PLC-beta3, fluorogenic substrate, fluorescence; Q01970; inhibition, % at 12.2 µM; in the data active = inhibition above about 11%;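 note: 0% = median of compound wells on plate and 100% = full blocker control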
Tn6 DDE FP – disrupts Tn6 cyclic peptide binding to fibrin D-Dimer-E complex | P02675 | Fibrin DD(E) TRITC-Tn6 fluorescence polarization displacement | inhibition, % at 8.3 µM | 370,000 compounds, 0.21% hits | AID 720509;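 active = inhibition above a per-campaign cutoff: mean of compounds within control limits plus 3 SD, cut at about 15% in these data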;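 note: 0% = median of all compound wells on the plate and 100% = blocking peptide control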
Target sequence (P02675 whole entry, looked up): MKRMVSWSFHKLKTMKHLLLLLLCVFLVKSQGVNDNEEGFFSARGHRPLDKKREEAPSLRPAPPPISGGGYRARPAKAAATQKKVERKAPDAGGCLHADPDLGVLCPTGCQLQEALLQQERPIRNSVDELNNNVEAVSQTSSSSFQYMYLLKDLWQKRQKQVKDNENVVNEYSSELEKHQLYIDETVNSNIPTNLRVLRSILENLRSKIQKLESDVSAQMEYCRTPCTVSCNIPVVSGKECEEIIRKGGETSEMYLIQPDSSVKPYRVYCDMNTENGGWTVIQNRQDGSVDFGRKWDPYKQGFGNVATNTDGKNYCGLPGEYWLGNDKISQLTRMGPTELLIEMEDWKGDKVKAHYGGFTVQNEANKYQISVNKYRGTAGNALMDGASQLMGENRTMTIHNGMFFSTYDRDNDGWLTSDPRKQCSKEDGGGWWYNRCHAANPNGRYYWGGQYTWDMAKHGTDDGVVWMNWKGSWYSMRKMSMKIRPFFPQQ
PLC-gamma1 inh – PLC-gamma1 (human) inhibition, primary screen. inhibition, % at 12.2 µM. 370,000 compounds, 0.84% hits. AID 720700. purified PLC-gamma1, fluorogenic substrate, fluorescence
ADAM10 inh – ADAM10 inhibition, QFRET primary screen. recombinant ADAM10, EDANS/DABCYL FRET peptide cleavage, 3 h. inhibition, % at 7 µM. 370,000 compounds, 0.62% hits. AID 720582;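 active = inhibition above a per-campaign cutoff equal to the mean of compounds falling between control-based bounds plus 3 SD, cut at about 20% in these data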;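 note: 0% = DMSO wells while the 100% control is not disclosed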
ADAM17 inh – ADAM17 inhibition, QFRET primary screen. inhibition, % at 6.95 µM. recombinant ADAM17, EDANS/DABCYL FRET peptide cleavage. 370,000 compounds, 0.83% hits;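 active = inhibition above the mean of compounds lying between control limits plus 3 SD, set per campaign, cut at about 8.5% in these data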;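 note: 0% = DMSO-only wells as the low control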
Tn7 DDE FP – DD(E)-Tn7 binding inhibition, primary FP screen | 370,000 compounds, 0.13% hits | inhibition, % at 8.3 µM | AID 720508 | FP displacement of FITC-Tn7 peptide from fibrin DD(E); 0% = median of compound wells per plate | P02675;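 active = inhibition above the mean of compounds falling within the control limits plus 3 SD of them, cut at about 14% in these data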;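 note: 0% = plate median of compound wells and 100% = 10 µM Aha-Tn7 peptide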
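Measure: % inhibition scaled between sample-field median and high-control FP; Test system: human fibrin DD(E); Quantity: 2 µM final DD(E) protein; Doses: one dose, 8.3 µM nominal; Schedule: compound with protein 10 min, then 3 h after probe, room temperature; Detection: fluorescence polarization; Medium: Tris buffer with calcium and detergent, pH 7.8.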
PLCg1 ctr – counter-screen for PLC-beta3 inhibitors: inhibitors of human PLC-gamma1 | shares compounds with PLC-gamma1 inh | purified PLC-gamma1, fluorogenic substrate, fluorescence | inhibition, % at 12.3 µM | 3,300 compounds, 3.1% hits | AID 743258
PLCb3 confirm – confirmation of human PLC-beta3 inhibitors | shares compounds with PLC-gamma1 inh | purified PLC-beta3, fluorogenic substrate fluorescence | inhibition, % at 12.3 µM | 3,300 compounds, 1% hits | AID 743261; in the data active = inhibition above about 11%
Active calls of the source: *; / = no result given. This is a sample that favours compounds with a hit; in the whole collection about 2.3% have one here. Cut-off read from the data, not from the text of the source, unless noted: active = inhibition above about 9.5%; inactive = the rest.

SMILES | PLCb3 inh | Tn6 DDE FP | PLC-gamma1 inh | ADAM10 inh | ADAM17 inh | Tn7 DDE FP | PLCg1 ctr | PLCb3 confirm
Cc1ccc(C2=N/C(=C\N(C)C)C(=O)O2)cc1 | 6.0 | -0.3 | 9.6* | 8.4 | 4.2 | -10.5 | 6.4 | 6.8
COC(=O)[C@]12C[C@H](CC(=O)N3CCOCC3)C(=O)N(CCc3ccc(OC)c(OC)c3)C1=C[C@H](C(C)C)O[C@@H]2C1CC1 | 3.3 | -2.8 | 2.5 | 4.0 | -1.1 | -0.5 | / | /
Cc1occc1C(=O)N/N=C/c1ccc(-c2ccccc2)cc1 | -10.2 | -5.0 | -2.0 | 7.9 | -0.1 | 10.3 | / | /
O=C(Cc1ccccc1)NCC(=O)OCc1ccc([N+](=O)[O-])cc1 | 3.9 | -1.2 | 0.9 | 5.2 | 5.0 | 0.3 | / | /
CS(=O)(=O)Nc1ccccc1C(=O)NCCSc1ccc(Cl)cc1 | -40.1 | -5.5 | -26.5 | -106.5 | -52.3 | 10.3 | / | /
CC(C)(C)c1ccc(Oc2cccc(C3CC(=O)C(C4NCCc5ccccc54)C(=O)C3n3cncn3)c2)cc1 (centres undefined) | -3.6 | -2.9 | -5.3 | 6.1 | -0.3 | -1.8 | / | /
COc1ccc(NC(=O)c2nn(C)cc2[N+](=O)[O-])cc1 | -1.0 | -2.4 | 1.9 | 4.3 | 0.8 | 3.0 | / | /
COC(=O)CC(C(=O)Nc1cc(C(=O)OC)cc(C(=O)OC)c1)N1CCN(C)CC1 (centres undefined) | 11.3* | 0.5 | 14.3* | -2.3 | 4.7 | -1.3 | -3.8 | 0.3
Cc1cc(NC(=O)CSc2nnc3c4c(C)c(C)sc4ncn23)no1 | 11.8* | 5.8 | -6.0 | 1.2 | 3.6 | -3.7 | -3.6 | -2.2
NC(=O)c1ccc(NS(=O)(=O)c2ccc(Br)s2)cc1 | -1.8 | -3.2 | 9.7* | 6.5 | 1.4 | 1.1 | -3.7 | -2.9
Cn1cccc1CC(=O)NN=C/C=C\c1ccco1 | -9.1 | -10.5 | -11.2 | -17.0 | 0.8 | -4.5 | / | /
COc1ccccc1-n1cc(-c2ccc(C)cc2)[nH]c1=S | -4.2 | 2.6 | 0.5 | 4.8 | 0.8 | -1.2 | / | /
Clc1ccccc1C1=CC(c2ccco2)n2ncnc2N1 (centres undefined) | -96.6 | -3.3 | -70.7 | -460.3 | -121.7 | 0.3 | / | /
CCCn1c(SCC(=O)Nc2nc3c(s2)CCCC3)nc2c1c(=O)n(C)c(=O)n2C | 6.6 | -4.5 | 10.4* | 2.9 | -0.5 | 6.4 | 1.3 | 0.8
CCOC(=O)CSc1nnc(NC(=O)c2cccc([N+](=O)[O-])c2)s1 | 12.8* | 0.9 | 4.8 | 10.8 | 4.3 | -0.5 | -3.1 | 0.2
Cc1ccc(C)c(NC(=O)Cn2nnc(-c3ccncc3)n2)c1 | 1.4 | 1.0 | 0.5 | 0.9 | -2.5 | 4.1 | / | /
Cc1ccc2nc(SC(C(=O)Nc3ccc(F)cc3)c3ccccc3)[nH]c2c1 (centres undefined) | 6.0 | -7.5 | 13.5* | 9.6 | 3.6 | -6.8 | -2.1 | -7.9
O=C(c1ccccc1)N1CCN(c2ccc([N+](=O)[O-])c(NCc3cccnc3)c2)CC1 | 0.0 | -12.3 | 9.7* | 7.5 | -0.9 | 3.2 | -1.1 | -0.3
Clc1ccc(-c2nnc3n2N=C(c2ccc(-c4ccccc4)cc2)CS3)cc1 | 1.2 | -8.6 | 1.9 | 1.7 | 2.0 | -0.6 | / | /
COc1ccc(Cn2ccc3ccc(-c4ccc5ccn(Cc6cccc(F)c6)c5c4)cc32)cc1 | -124.8 | -3.0 | -85.2 | -104.0 | -33.9 | 6.6 | / | /
COc1ccc(NC(=O)C2CC(=O)OC2c2ccccc2)cc1 (centres undefined) | 6.1 | -1.9 | 10.2* | 0.3 | 2.8 | -4.3 | -5.1 | -1.1
CN1[C@@H](Cc2ccccc2)COc2cccc(F)c2S1(=O)=O | 3.3 | 7.1 | 0.2 | 2.5 | -0.6 | 3.6 | / | /
C[C@H]1[C@H](NC(=O)c2ccc(Cl)c(Cl)c2)CC[C@@]23CCCN2C(=O)CCC[C@@H]13 | 2.5 | 2.2 | 0.5 | -1.6 | -5.5 | 3.3 | / | /
CCN(CC)CCCNC(=O)c1oc(=O)c2ccccc2c1-c1ccc(C)cc1 | -0.7 | -6.1 | -1.8 | -1.4 | -2.1 | 3.5 | / | /
CCOC(=O)Cc1csc(SCC(=O)Nc2cccc(Cl)c2)n1 | 2.9 | 13.1 | 14.2* | 6.7 | 0.0 | 6.3 | -10.7 | -3.9
SMILES | PLCb3 inh | Tn6 DDE FP | PLC-gamma1 inh | ADAM10 inh | ADAM17 inh | Tn7 DDE FP | PLCg1 ctr | PLCb3 confirm
CCCCn1nnnc1C(c1ccccc1)N1CCN(c2cccc(C(F)(F)F)n2)CC1 (centres undefined) | -0.9 | -9.0 | 10.0* | 9.3 | 7.1 | -1.0 | -8.1 | -8.1
CCC(C)(O)C(=O)N[C@H]1CCCN1C(=O)/C=C/c1ccccc1 (some centres undefined) | 4.4 | 2.2 | 10.6* | 10.2 | 4.3 | -5.3 | -8.1 | -22.9
Cn1c(=O)cc(OCCCC(=O)Nc2cc(-c3cn[nH]c3)ccn2)c2ccccc21 | 6.1 | 4.3 | 1.5 | 0.2 | -4.2 | -1.1 | / | /
C[C@]12CCC(O)CC1=CCC1C2CC[C@]2(C)/C(=N\NC(N)=S)CCC12 (some centres undefined) | -3.3 | -5.5 | 11.6* | 5.2 | 2.3 | -9.1 | -2.7 | -0.5
Cc1cc(NS(=O)(=O)c2ccc(NC(=O)Cc3ccc(Cl)c(Cl)c3)cc2)on1 | -18.1 | -6.9 | -8.9 | -8.4 | -4.9 | -2.1 | / | /
COC1CCN(C(=O)c2ccc(OC3CCN(Cc4ccccn4)CC3)cc2)CC1 | -11.9 | -4.4 | 10.1* | -0.1 | -20.4 | 1.6 | -3.6 | 0.0
COC(=O)[C@]12C[C@H](CC(=O)N3CCSCC3)C(=O)N(Cc3cccc4ccccc34)C1=C[C@H](COCc1ccccc1)O[C@@H]2C | -1.7 | 1.2 | 4.1 | -4.5 | -2.7 | 6.5 | / | /
COc1ccc(N2CCN(C(=O)CNC(=O)Cc3ccccc3)CC2)cc1 | -11.8 | -3.7 | 10.1* | -12.3 | -1.9 | -4.5 | -4.8 | -2.2
CC(=O)c1cccc(NC(=O)C(C)OC(=O)c2cc(C)oc2C)c1 (centres undefined) | -1.5 | 2.4 | -2.1 | -3.1 | 6.1 | -2.8 | / | /
Cc1ccc(/C=N/n2c(-c3ccco3)n[nH]c2=S)s1 | 0.5 | 5.2 | 10.7* | 2.9 | 3.8 | -2.7 | -12.4 | -8.7
COCCN1C(=O)c2oc3cc(C)c(C)cc3c(=O)c2C1c1cccc(O)c1 (centres undefined) | -0.9 | -12.2 | 14.9* | -11.0 | -3.7 | -3.1 | -7.9 | -2.2
O=C(NC1CCCCN(Cc2cccc(Cl)c2)C1=O)c1cccc(C(F)(F)F)c1 (centres undefined) | -2.6 | -4.2 | 0.1 | 6.6 | 3.2 | -0.7 | / | /
CCC12CN3CC(CC)(CN(C1)C3c1ccc([N+](=O)[O-])o1)C2=O (centres undefined) | 7.1 | -2.6 | 11.4* | -3.6 | -3.9 | 0.2 | -4.0 | 0.2
CCc1cccc2c(N=O)c(O)[nH]c12 | 1.5 | -3.8 | 10.9* | 6.6 | -1.3 | 3.1 | -1.7 | 0.6
Cn1c(=O)c2c(nc(N3CCCCCC3)n2CC(O)COc2ccccc2)n(C)c1=O (centres undefined) | 0.2 | -5.7 | 0.0 | -6.0 | -4.8 | 3.9 | / | /
COc1ccc(C(CNC(=O)c2cc3ccccc3o2)N2CCCC2)cc1 (centres undefined) | -11.8 | -8.1 | 10.5* | 2.7 | -5.3 | -1.3 | -7.8 | -4.3
Cc1ccc(S(=O)(=O)N2C=C(c3ccccc3)c3ccccc3-c3ccccc32)cc1 | -0.7 | 0.2 | 1.1 | 2.9 | -0.2 | -1.8 | / | /
